Measured values taken from ChEMBL document CHEMBL3526063, “Metabolism and pharmacokinetics of JM6 in mice: JM6 is not a prodrug for Ro-61-8048” (Drug Metab Dispos, 2012).

What was measured:
[1] = target: Kynurenine 3-monooxygenase (Rattus norvegicus, UniProt O88867); test: Inhibition of Wistar rat KMO assessed as 3-hydroxykynurenine formation preincubated for 5 mins using 100 uM kynurenine as substrate by LC-MS/MS analysis
Method in brief: (§1)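 Liver mitochondrial KMO preparation (mouse C57 BL/6J, rat Wistar, human) at 0.3 mg protein/mL in 100 mM potassium phosphate pH 7.4 with 200 µM NADPH, 0.4 U/mL G6PDH, 3 mM glucose 6-phosphate. Compound pre-incubated 5 min at 25°C, then 100 µM kynurenine added; 40 min (rodent) or 60 min (human). Stopped with TCA; 3-hydroxykynurenine by LC-MS/MS. IC50 from 8-point 3-fold dilutions (top 3 or 30 µM), triplicates, n≥2 runs.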

[2] = Half life in C57BL/6N mouse treated with JM6 (containing <0.4% Ro-61-8048) at 9.5 mg/kg, po and Ro-61-8048 at 0.05 mg/kg, po drugs administered via gavage by LC-MS/MS analysis; format: ADME, organism-based; details: in vivo, in the assay text read “0.5 mg/kg” for “0.05 mg/kg”
Method in brief: (§2)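 Male C57BL/6N mice were dosed by oral gavage at 10 mL/kg with a fine suspension in 10% hydroxypropyl-β-cyclodextrin in 50 mM phosphate buffer, pH 7. Plasma was taken at non-serial time points (n=3 per time point), extracted with 0.1% formic acid in acetonitrile containing diclofenac as internal standard, and quantified by UPLC-MS/MS. Composite non-compartmental parameters came from mean concentrations; AUClast by linear trapezoid, kel from at least three terminal points.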

[3] = Metabolic stability in human liver microsomes assessed as half life at 5 uM after 5 to 40 mins by LC-MS/MS analysis; format: ADME
[4] = Apparent permeability from basolateral to apical side in MDCK2 cells at 10 uM after 1 hr by LC-MS/MS analysis; format: ADME, cell-based, Canis lupus familiaris, MDCK-II; details: dog
Method in brief: (§3)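 MDCKII wild-type or MDR1 monolayers were grown 3 days on Transwells after seeding at 2×10^5 cells/well. Compound at 10 µM in HBSS with 25 mM HEPES, pH 7.4, was added apically or basolaterally in duplicate, with Lucifer Yellow as an integrity marker (wells above 100 nm/s rejected).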

[5] = Efflux ratio of permeability from basolateral to apical side over apical to basolateral side in MDCK2 cells at 10 uM after 1 hr by LC-MS/MS analysis; format: ADME, cell-based, Canis lupus familiaris, MDCK-II; details: dog
Method in brief: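 MDCKII wild-type and MDR1 cells grown on Transwells 3 days at 2×10^5 cells/well. Compound 10 μM in HBSS with 25 mM HEPES pH 7.4, added apical or basolateral in duplicate, 1 h at 37 °C. Lucifer Yellow monitored monolayer integrity; wells above 100 nm/s rejected. Both chambers sampled, LC-MS/MS; Papp A>B and B>A, ratio B>A:A>B.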

[6] = Half life in C57BL/6N mouse treated with JM6 (containing <0.4% Ro-61-8048) at 25 mg/kg, po and Ro-61-8048 at 0.05 mg/kg, po drugs administered via gavage by LC-MS/MS analysis; format: ADME, organism-based; details: in vivo; method in brief: as §2
[7] = Tmax in C57BL/6N mouse treated with JM6 (containing <0.4% Ro-61-8048) at 9.5 mg/kg, po and Ro-61-8048 at 0.05 mg/kg, po drugs administered via gavage by LC-MS/MS analysis; format: ADME, organism-based; details: in vivo, in the assay text read “0.5 mg/kg” for “0.05 mg/kg”
Method in brief: (§4)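 Male C57BL/6N mice dosed by oral gavage (10 mL/kg) as fine suspensions in 10% hydroxypropyl-β-cyclodextrin in 50 mM phosphate buffer pH 7; dose formulations verified by LC-MS/MS. Plasma analysed by LC-MS/MS; composite non-compartmental parameters from mean concentrations (n=3 per time point), C0 set to zero. %F = dose-normalised po AUCinf over dose-normalised iv AUCinf, only within linear range.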

[8] = Cmax in C57BL/6N mouse treated with JM6 (containing <0.4% Ro-61-8048) at 9 mg/kg, po and Ro-61-8048 at 1 mg/kg, po drugs administered via gavage by LC-MS/MS analysis; format: ADME, organism-based; parameters: dose 9 mg/kg, route oral; details: in vivo; method in brief: as §2
[9] = Cmax in C57BL/6N mouse treated with JM6 (containing <0.4% Ro-61-8048) at 10 mg/kg, po and Ro-61-8048 at 0.05 mg/kg, po drugs administered via gavage by LC-MS/MS analysis; format: ADME, organism-based; parameters: dose 10 mg/kg, route oral; details: in vivo; method in brief: as §2
[10] = test system: Mus musculus; test: Dose normalised AUC in C57BL/6N mouse treated with JM6 (containing <0.4% Ro-61-8048) at 10 mg/kg, po and Ro-61-8048 at 0.05 mg/kg, po drugs administered via gavage by LC-MS/MS analysis; format: ADME, organism-based; details: in vivo; method in brief: as §2
[11] = test system: Mus musculus; test: Dose normalised AUC in C57BL/6N mouse treated with JM6 (containing <0.4% Ro-61-8048) at 25 mg/kg, po and Ro-61-8048 at 0.05 mg/kg, po drugs administered via gavage by LC-MS/MS analysis; format: ADME, organism-based; details: in vivo; method in brief: as §2
[12] = AUC(infinity) in C57BL/6N mouse treated with JM6 (containing <0.4% Ro-61-8048) at 9 mg/kg, po and Ro-61-8048 at 1 mg/kg, po drugs administered via gavage by LC-MS/MS analysis; format: ADME, organism-based; parameters: dose 9 mg/kg, time infinity, route oral; details: plasma; method in brief: as §2
[13] = Hepatic extraction ratio in mouse Hepatocyte at 1 uM after 10 to 90 mins by LC-MS/MS analysis; format: ADME, cell-based; details: hepatocytes, read-out: ERH
[14] = test system: MDR1; test: Apparent permeability from basolateral to apical side in MDCK2-MDR1 cells at 10 uM after 1 hr by LC-MS/MS analysis; format: ADME, cell-based, Canis lupus familiaris, MDCK-II; details: dog, MDCK-MDR1; method in brief: as §3
[15] = Tmax in C57BL/6N mouse treated with JM6 (containing <0.4% Ro-61-8048) at 10 mg/kg, po and Ro-61-8048 at 0.05 mg/kg, po drugs administered via gavage by LC-MS/MS analysis; format: ADME, organism-based; details: in vivo; method in brief: as §4
[16] = Metabolic stability in rat plasma assessed as half life at 5 uM after 10 to 1440 mins by LC-MS/MS analysis; format: ADME, cell-free
[17] = Half life in C57BL/6N mouse treated with JM6 (containing <0.4% Ro-61-8048) at 10 mg/kg, po and Ro-61-8048 at 0.05 mg/kg, po drugs administered via gavage by LC-MS/MS analysis; format: ADME, organism-based; details: in vivo; method in brief: as §2
[18] = target: Kynurenine 3-monooxygenase (Mus musculus, UniProt Q91WN4); test: Inhibition of C57BL/6J mouse KMO assessed as 3-hydroxykynurenine formation preincubated for 5 mins using 100 uM kynurenine as substrate by LC-MS/MS analysis; method in brief: as §1
Sequence of Kynurenine 3-monooxygenase (Mus musculus, UniProt Q91WN4) (Q91WN4 whole entry): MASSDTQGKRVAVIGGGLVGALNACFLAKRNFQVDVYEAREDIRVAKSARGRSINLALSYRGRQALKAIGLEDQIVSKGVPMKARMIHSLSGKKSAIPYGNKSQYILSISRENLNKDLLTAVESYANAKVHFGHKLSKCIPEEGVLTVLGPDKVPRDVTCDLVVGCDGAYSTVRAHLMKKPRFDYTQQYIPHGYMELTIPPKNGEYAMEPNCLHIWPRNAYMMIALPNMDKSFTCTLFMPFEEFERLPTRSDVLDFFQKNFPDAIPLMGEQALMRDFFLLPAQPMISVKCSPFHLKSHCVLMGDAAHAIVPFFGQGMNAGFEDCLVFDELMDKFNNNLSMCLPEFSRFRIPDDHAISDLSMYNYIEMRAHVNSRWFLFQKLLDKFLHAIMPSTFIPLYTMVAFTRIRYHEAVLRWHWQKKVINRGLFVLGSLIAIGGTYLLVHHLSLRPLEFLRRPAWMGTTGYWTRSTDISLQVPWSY

[19] = test system: Mus musculus; test: Dose normalised AUC in C57BL/6N mouse treated with JM6 (containing <0.4% Ro-61-8048) at 9.5 mg/kg, po and Ro-61-8048 at 0.05 mg/kg, po drugs administered via gavage by LC-MS/MS analysis; format: ADME, organism-based; details: in vivo, in the assay text read “0.5 mg/kg” for “0.05 mg/kg”; method in brief: as §2
[20] = Tmax in C57BL/6N mouse treated with JM6 (containing <0.4% Ro-61-8048) at 25 mg/kg, po and Ro-61-8048 at 0.05 mg/kg, po drugs administered via gavage by LC-MS/MS analysis; format: ADME, organism-based; details: in vivo; method in brief: as §4

Sequence of Kynurenine 3-monooxygenase (Rattus norvegicus, UniProt O88867) (O88867 whole entry): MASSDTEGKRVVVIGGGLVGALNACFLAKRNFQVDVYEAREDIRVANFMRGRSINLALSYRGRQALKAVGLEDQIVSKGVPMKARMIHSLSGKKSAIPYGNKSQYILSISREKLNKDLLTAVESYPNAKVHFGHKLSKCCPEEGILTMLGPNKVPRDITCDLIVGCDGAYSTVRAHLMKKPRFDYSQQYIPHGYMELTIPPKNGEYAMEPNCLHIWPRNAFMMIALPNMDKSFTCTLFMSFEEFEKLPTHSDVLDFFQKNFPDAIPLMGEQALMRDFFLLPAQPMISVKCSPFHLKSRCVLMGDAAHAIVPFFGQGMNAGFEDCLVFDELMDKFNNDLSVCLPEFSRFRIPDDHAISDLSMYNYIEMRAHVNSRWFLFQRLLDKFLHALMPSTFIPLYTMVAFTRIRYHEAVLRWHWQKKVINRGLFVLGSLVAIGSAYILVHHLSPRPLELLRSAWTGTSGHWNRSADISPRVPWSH

| IC50 [1] [µM] | half-life [2] [min] | half-life at 5 µM [3] [min] | half-life [6] [min] | Tmax [7] [min] | Cmax [8] [nM] | Cmax [9] [nM] | AUC/dose [10] [nM·kg·h/mg] | AUC/dose [11] [nM·kg·h/mg] | AUC(0-inf) [12] [µM·h] | hepatic extraction ratio at 1 µM [13] | Papp B→A at 1 h, 10 µM [14] [×10⁻⁶ cm/s] | Tmax [15] [min] | half-life at 5 µM [16] [min] | half-life [17] [min] | IC50 [18] [µM] | AUC/dose [19] [nM·kg·h/mg] | Tmax [20] [min] | SMILES | also measured |
| --- | --- | --- | --- | --- | --- | --- | --- | --- | --- | --- | --- | --- | --- | --- | --- | --- | --- | --- | --- |
| 0.022 | 414 | 12 | 312 | 30 | 17000 | 530 | 100000 | 180000 | 110 | < 0.5 | 33 | 60 | > 1440 | 348 | 0.09 | 110000 | 120 | COc1ccc(S(=O)(=O)Nc2nc(-c3cccc([N+](=O)[O-])c3)cs2)cc1OC | Papp B→A at 1 h, 10 µM ([4]; MDCK): 13 ×10⁻⁶ cm/s; efflux ratio at 1 h, 10 µM ([5]; MDCK): 0.8 |
| 7.1 | 54 | > 97 | 42 | 30 | 1000 | 1900 | 130 | 190 | 1.1 | 0.83 | 43 | 30 | > 1440 | 42 | 20 | 160 | 30 | COc1ccc(S(=O)(=O)Nc2nc(-c3cccc([N+](=O)[O-])c3)c(CN3CCCCC3)s2)cc1OC | Papp ([4]; mdck-ii, 1 h, 10 µM): 0.53 ×10⁻⁶ cm/s; Ratio ([5]; mdck-ii, 1 h, 10 µM): 5.3 |
